Measurements as given in ChEMBL document CHEMBL4152207, “Discovery of potent and selective BRD4 inhibitors capable of blocking TLR3-induced acute airway inflammation” (Eur J Med Chem, 2018).
Calls of active or inactive are those of the source. No cut-off for these calls is given here.

Legend:
[1] = target: CREB-binding protein (Homo sapiens, UniProt Q92793); assay: Inhibition of CBP (unknown origin) after 1 hr by TR-FRET assay
Procedure, shortened: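 Isolated bromodomain in a kit TR-FRET assay. Inhibitor series 0.01 nM to 100 μM, incubated 1 h at room temperature. Excitation 340 nm, emission read at 620 and 670 nm with 100 μs delay and 500 μs window. IC50 from the sigmoidal plot of the 670/620 ratio against concentration. Mean of at least two runs.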

[2] = Volume of distribution at steady state in rat at 10 mg/kg, iv; type: ADME, organism-based; settings: in vivo, read-out: Vdss
[3] = Cmax in rat at 20 mg/kg, po; type: ADME, organism-based; design: dose 20 mg/kg, route oral; settings: in vivo
[4] = AUC (0 to t) in rat at 20 mg/kg, po; type: ADME, organism-based; settings: in vivo
[5] = tested on: Mus musculus; assay: Anti-inflammatory activity in poly(I:C)-induced airway inflammation C57BL/6 mouse model assessed as reduction in mCIG5 expression in lung at 10 mg/kg, ip administered 1 day prior to poly(I:C) stimulation and redosed on day 2 followed by poly(I:C) stimulation; type: functional, organism-based
Procedure, shortened: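 Male C57BL/6J mice, 12 weeks old, were given 10 mg/kg i.p. one day before stimulation. The next day they got a second dose, immediately followed by intranasal poly(I:C) (300 μg in 50 μL PBS) or PBS alone. Compound was taken up in DMSO and diluted in 10% hydroxypropyl β-cyclodextrin in PBS. Mice were euthanized one day later and lung tissue was collected for cytokine expression.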

[6] = tested on: Mus musculus; assay: Toxicity in mouse assessed as effect on RBC levels at 1 to 50 mg/kg, ip dosed daily for 1 month; type: organism-based; settings: in vivo
[7] = tested on: Mus musculus; assay: Hepatotoxicity in mouse assessed as effect on ALT level at 1 to 50 mg/kg, ip dosed daily for 1 month; type: toxicity, organism-based; settings: in vivo
Procedure, shortened: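 Groups of n = 5 mice were dosed daily at 1-50 mg/kg for one month. Liver function markers (albumin, globulin, ALK, ALT) were measured alongside body weight, blood counts and renal markers.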

[8] = target: Alpha-1A adrenergic receptor (Homo sapiens) (UniProt P35348); assay: Displacement of [3H]prazosin from human recombinant adrenergic alpha1A receptor at 10 uM after 120 mins by scintillation counting analysis relative to control
[9] = target: B2 bradykinin receptor (Homo sapiens) (UniProt P30411); assay: Displacement of [3H]bradykinin from human recombinant B2 receptor at 10 uM after 60 mins by scintillation counting analysis relative to control
[10] = target: Cannabinoid receptor 2 (Homo sapiens) (UniProt P34972); assay: Displacement of [3H]WIN 55212-2 from human recombinant CB2 receptor at 10 uM after 120 mins by scintillation counting analysis relative to control
[11] = target: Cholecystokinin receptor type A (Homo sapiens) (UniProt P32238); assay: Displacement of [125I]CCK-8s from human recombinant CCK1 receptor at 10 uM after 60 mins by scintillation counting analysis relative to control
[12] = target: D(2) dopamine receptor (Homo sapiens) (UniProt P14416); assay: Displacement of [3H]7-OH-DPAT from human recombinant dopamine D2S receptor at 10 uM after 60 mins by scintillation counting analysis relative to control
[13] = target: Histamine H2 receptor (Homo sapiens) (UniProt P25021); assay: Displacement of [125I]APT from human recombinant histamine H2 receptor at 10 uM after 120 mins by scintillation counting analysis relative to control
[14] = target: Neuronal acetylcholine receptor; alpha4/beta2 (Homo sapiens) (UniProt P17787+P43681); assay: Binding affinity to neuronal alpha4beta2 (unknown origin) at 10 uM by antgonist radioligand assay relative to control; type: protein-complex assay
[15] = target: Delta-type opioid receptor (Homo sapiens) (UniProt P41143); assay: Displacement of [3H]DADLE from human recombinant delta opioid receptor after 60 mins by scintillation counting analysis relative to control
[16] = target: 5-hydroxytryptamine receptor 1A (Homo sapiens) (UniProt P08908); assay: Displacement of [3H]8-OH-DPAT from recombinant human 5-HT1A receptor at 10 uM after 60 mins by scintillation counting analysis relative to control
[17] = target: 5-hydroxytryptamine receptor 3A (Homo sapiens) (UniProt P46098); assay: Displacement of [3H]BRL 43694 from human recombinant 5-HT3 receptor at 10 uM after 120 mins by scintillation counting analysis relative to control
[18] = target: Glucocorticoid receptor (Homo sapiens) (UniProt P04150); assay: Displacement of [3H]dexamethasone from human GR at 10 uM after 360 mins by scintillation counting analysis relative to control
[19] = target: Vasopressin V1a receptor (Homo sapiens) (UniProt P37288); assay: Displacement of [3H]AVP from human recombinant V1a receptor at 10 uM after 60 mins by scintillation counting analysis relative to control
[20] = target: Cav1.2 (L-type calcium channel) (Rattus norvegicus, UniProt P22002); assay: Displacement of [3H]nitrendipine from rat Cav1.2 (L-type) at 10 uM after 90 mins by scintillation counting analysis relative to control; settings: probe [3H]nitrendipine, read-out: Activity
[21] = target: hERG (KCNH2) (Homo sapiens, UniProt Q12809); assay: Displacement of [3H]Dofetilide from human ERG at 10 uM after 60 mins by scintillation counting analysis relative to control; settings: probe [3H]Dofetilide, read-out: Activity
[22] = organism: Rattus norvegicus; assay: Displacement of [125I]alpha-dendrotoxin from rat Voltage-gated potassium channel at 10 uM after 60 mins by scintillation counting analysis relative to control
Procedure, shortened: (§1)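 Run within a commercial off-target panel of receptors and enzymes, with compound tested at a single concentration of 10 μM.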

[23] = target: Sodium-dependent serotonin transporter (Homo sapiens) (UniProt P31645); assay: Binding affinity to human serotonin transporter at 10 uM by antagonist radioligand assay relative to control; design: scale not given: the % may be the effect or the level left
[24] = target: Prostaglandin G/H synthase 1 (Homo sapiens) (UniProt P23219); assay: Inhibition of human recombinant COX1 using arachidonic acid as substrate after 3 mins by fluorimetric analysis; design: scale not given: the % may be the effect or the level left
[25] = target: Tyrosine-protein kinase Lck (Homo sapiens) (UniProt P06239); assay: Inhibition of human recombinant LCK using Ulight-Poly GAT[EAY(1:1:1)]n as substrate after 10 mins relative to control; design: scale not given: the % may be the effect or the level left
[26] = target: Acetylcholinesterase (Homo sapiens) (UniProt P22303); assay: Inhibition of human recombinant ACHE using acetylthiocholine as substrate after 30 mins by spectrophotometric relative to control; design: scale not given: the % may be the effect or the level left; procedure, shortened: as §1
[27] = target: Inhibitor of nuclear factor kappa-B kinase subunit alpha (Homo sapiens) (UniProt O15111); assay: Inhibition of human recombinant IKKalpha using Ulight-IkappaB-alpha as substrate after 30 mins relative to control; design: scale not given: the % may be the effect or the level left
[28] = target: Inhibitor of nuclear factor kappa-B kinase subunit epsilon (Homo sapiens) (UniProt Q14164); assay: Inhibition of human recombinant IKKepsilon using Ulight-FLGFTYVAP as substrate after 90 mins relative to control; design: scale not given: the % may be the effect or the level left
[29] = tested on: Mus musculus; assay: Anti-inflammatory activity in poly(I:C)-induced airway inflammation C57BL/6 mouse model assessed as reduction in total cells in bronchoalveolar lavage fluid at 10 mg/kg, ip administered 1 day prior to poly(I:C) stimulation and redosed on day 2 followed by poly(I:C) stimulation by trypan blue staining-based hemocytometric analysis; type: functional, organism-based

Cholecystokinin receptor type A (Homo sapiens), sequence (P32238 whole entry): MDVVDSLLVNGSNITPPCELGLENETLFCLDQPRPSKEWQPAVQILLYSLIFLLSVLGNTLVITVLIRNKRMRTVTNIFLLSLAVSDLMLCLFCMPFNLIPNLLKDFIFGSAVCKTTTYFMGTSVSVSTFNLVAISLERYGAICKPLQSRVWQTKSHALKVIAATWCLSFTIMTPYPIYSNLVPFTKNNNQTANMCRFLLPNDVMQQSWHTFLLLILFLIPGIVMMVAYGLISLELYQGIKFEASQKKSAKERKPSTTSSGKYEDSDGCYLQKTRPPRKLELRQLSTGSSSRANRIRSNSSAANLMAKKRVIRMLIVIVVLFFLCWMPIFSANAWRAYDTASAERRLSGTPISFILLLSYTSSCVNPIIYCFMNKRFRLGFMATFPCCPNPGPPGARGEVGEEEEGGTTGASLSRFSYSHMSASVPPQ
Sodium-dependent serotonin transporter (Homo sapiens), sequence (P31645 whole entry, looked up): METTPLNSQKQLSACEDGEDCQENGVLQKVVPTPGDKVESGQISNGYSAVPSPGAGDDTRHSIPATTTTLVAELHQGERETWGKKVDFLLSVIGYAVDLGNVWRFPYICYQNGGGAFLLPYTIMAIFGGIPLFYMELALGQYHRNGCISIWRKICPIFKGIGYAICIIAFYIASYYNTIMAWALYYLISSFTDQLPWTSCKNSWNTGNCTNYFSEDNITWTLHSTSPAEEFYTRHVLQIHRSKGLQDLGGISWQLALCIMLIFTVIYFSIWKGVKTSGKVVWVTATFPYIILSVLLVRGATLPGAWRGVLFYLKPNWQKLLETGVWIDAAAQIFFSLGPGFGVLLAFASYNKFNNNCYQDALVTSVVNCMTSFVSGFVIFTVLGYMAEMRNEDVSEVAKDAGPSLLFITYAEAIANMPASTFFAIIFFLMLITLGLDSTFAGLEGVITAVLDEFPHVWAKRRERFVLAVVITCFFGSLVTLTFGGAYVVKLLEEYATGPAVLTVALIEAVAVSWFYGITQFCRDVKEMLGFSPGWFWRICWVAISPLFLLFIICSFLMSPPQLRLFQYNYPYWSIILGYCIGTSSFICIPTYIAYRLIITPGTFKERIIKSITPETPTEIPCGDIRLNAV
B2 bradykinin receptor (Homo sapiens), sequence (P30411 whole entry): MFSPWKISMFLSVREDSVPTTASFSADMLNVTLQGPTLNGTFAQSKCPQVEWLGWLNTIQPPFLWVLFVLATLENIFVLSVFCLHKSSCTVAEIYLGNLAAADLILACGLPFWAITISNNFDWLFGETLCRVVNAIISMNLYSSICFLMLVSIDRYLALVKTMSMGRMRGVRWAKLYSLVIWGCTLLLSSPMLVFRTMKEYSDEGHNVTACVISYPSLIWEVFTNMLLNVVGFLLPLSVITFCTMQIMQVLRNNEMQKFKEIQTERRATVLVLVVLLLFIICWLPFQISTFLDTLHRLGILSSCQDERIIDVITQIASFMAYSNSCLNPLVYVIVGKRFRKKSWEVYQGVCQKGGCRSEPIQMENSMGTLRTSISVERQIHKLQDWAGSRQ
Prostaglandin G/H synthase 1 (Homo sapiens), sequence (P23219 whole entry): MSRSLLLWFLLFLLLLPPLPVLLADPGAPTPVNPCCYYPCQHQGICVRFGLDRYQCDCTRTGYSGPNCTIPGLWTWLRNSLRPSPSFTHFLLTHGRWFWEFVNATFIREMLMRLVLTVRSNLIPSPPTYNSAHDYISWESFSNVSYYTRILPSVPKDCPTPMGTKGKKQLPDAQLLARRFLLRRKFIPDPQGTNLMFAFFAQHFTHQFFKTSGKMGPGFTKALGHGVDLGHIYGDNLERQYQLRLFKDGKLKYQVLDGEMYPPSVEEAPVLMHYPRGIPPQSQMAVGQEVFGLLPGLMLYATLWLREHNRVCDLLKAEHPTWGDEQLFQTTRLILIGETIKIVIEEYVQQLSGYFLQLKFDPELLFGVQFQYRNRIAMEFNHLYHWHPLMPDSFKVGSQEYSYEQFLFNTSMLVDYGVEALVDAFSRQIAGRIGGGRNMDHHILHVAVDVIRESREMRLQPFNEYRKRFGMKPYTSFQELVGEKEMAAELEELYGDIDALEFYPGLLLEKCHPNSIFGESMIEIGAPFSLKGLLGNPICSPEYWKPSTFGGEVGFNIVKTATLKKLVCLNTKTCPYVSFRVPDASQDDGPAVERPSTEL
Glucocorticoid receptor (Homo sapiens), sequence (P04150 whole entry): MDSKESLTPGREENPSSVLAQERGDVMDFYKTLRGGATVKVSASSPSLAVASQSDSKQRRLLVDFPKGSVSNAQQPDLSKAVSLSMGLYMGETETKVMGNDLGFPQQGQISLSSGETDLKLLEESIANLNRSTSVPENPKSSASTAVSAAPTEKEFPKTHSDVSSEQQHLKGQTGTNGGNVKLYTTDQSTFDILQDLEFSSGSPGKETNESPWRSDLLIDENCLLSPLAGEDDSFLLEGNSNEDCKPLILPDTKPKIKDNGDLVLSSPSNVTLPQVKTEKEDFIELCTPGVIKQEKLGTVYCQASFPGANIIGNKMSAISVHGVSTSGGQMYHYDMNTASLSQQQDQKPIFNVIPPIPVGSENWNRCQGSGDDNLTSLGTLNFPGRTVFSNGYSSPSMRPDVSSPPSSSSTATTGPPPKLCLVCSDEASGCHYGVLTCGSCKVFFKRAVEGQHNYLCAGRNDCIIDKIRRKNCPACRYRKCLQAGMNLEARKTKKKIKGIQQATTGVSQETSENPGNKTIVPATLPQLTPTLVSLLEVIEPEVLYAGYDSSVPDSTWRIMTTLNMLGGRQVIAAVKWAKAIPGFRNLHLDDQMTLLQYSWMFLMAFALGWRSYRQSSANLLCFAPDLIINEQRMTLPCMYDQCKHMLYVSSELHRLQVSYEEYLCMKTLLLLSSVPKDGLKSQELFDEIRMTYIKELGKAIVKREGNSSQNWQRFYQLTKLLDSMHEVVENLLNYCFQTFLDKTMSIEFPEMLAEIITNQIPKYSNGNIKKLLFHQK
Acetylcholinesterase (Homo sapiens), sequence (P22303 whole entry): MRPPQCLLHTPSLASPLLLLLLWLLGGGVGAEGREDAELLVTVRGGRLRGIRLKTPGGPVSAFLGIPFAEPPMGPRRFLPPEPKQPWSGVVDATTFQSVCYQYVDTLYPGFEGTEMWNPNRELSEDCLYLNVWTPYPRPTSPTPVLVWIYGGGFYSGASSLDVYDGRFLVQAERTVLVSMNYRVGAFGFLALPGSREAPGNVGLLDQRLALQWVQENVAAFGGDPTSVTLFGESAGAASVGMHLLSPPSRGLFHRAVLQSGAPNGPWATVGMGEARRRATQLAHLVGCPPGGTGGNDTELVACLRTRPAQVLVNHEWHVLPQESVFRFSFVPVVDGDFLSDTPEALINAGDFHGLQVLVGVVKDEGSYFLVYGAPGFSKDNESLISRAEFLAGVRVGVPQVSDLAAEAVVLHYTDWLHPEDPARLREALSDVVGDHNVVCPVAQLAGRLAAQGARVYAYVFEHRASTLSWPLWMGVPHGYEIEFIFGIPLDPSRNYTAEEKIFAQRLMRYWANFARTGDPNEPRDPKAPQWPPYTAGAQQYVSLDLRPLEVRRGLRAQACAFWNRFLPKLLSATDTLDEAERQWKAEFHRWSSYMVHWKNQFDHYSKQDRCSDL
5-hydroxytryptamine receptor 3A (Homo sapiens), sequence (P46098 whole entry): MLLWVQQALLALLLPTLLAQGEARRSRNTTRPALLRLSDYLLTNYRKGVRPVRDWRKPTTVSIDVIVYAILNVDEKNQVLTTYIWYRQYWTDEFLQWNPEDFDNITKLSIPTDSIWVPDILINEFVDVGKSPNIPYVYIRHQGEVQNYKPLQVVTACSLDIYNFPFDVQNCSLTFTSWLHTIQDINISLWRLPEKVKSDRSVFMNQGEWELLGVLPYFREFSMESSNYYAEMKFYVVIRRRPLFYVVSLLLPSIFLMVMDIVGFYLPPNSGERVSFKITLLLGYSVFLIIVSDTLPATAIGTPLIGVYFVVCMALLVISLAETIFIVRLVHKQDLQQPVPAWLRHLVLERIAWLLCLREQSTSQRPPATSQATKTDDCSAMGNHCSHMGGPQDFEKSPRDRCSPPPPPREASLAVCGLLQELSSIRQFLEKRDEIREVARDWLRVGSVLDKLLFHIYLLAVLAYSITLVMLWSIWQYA
Alpha-1A adrenergic receptor (Homo sapiens), sequence (P35348 whole entry): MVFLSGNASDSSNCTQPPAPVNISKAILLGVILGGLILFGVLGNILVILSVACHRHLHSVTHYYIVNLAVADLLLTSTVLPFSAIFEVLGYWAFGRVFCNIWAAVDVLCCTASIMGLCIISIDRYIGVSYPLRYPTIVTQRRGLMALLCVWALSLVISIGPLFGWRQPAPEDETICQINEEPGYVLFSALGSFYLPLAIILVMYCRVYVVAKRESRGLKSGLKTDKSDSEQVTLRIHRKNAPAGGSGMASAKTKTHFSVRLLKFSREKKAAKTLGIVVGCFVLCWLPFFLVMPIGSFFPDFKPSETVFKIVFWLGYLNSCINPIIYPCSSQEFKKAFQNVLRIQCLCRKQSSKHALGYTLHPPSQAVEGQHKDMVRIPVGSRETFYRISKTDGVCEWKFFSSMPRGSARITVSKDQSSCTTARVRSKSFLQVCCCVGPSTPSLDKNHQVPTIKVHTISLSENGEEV
Histamine H2 receptor (Homo sapiens), sequence (P25021 whole entry): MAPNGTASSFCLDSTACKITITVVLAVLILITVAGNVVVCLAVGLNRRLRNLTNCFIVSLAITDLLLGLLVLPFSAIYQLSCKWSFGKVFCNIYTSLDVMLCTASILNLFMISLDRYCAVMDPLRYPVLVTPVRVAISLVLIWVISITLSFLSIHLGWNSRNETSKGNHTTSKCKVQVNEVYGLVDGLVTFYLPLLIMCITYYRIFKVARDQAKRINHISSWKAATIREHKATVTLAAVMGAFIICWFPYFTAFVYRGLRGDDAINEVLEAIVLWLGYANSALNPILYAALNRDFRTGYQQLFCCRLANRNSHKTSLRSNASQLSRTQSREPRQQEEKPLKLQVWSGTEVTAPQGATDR

In the case of `Cc1cc(/N=N/c2ccc(S(=O)(=O)NC3CCCC3)cc2)c(N)cc1O`, the IC50 [1] is reported as greater than 10 µM, the Vd [2] is reported as 1.12 L/kg and the Cmax [3] is reported as 36 ng/mL. The AUC(0-t) [4] was 104 ng·h/mL, the Activity [5] was “Active” and the Activity [6] was “Non-Toxic”. The Activity [7] was “Non-Toxic”, the Activity [8] was 17.2% and the Activity [9] was -2.4%. For the same compound, the Activity [10] was 59.3%, the Activity [11] was 17.4% and the Activity [12] was 36.9%. For the same compound, the Activity [13] was -10.1%, the Activity [14] was -2.9% and the Activity [15] was -2.7%. It also gave an Activity [16] of -0.1%, an Activity [17] of -12.9% and an Activity [18] of 15%. For the same compound, the Activity [19] was 32.4%, the inhibition at […], 10 µM [20] was 42% and the inhibition at 1 h, 10 µM [21] was 23.6%. It also gave an Activity [22] of 8.5%, an Activity [23] of 15% and an Activity [24] of 28.2 to 41.6%. For the same compound, the Activity [25] was -20.6%, the Activity [26] was 11.7% and the Activity [27] was -14.2%. For the same compound, the Activity [28] was -26.2% and the Activity [29] was “Active”.
